Measured values as given in publication PMC3479660 (Thrombosis and haemostasis, 2012).
One block for each molecule: values may come before it.

What was measured:
P2Y12 receptor [1] = target: T1, P2Y12 receptor (Homo sapiens, UniProt Q9H244); experiment: [3H]PSB-0413 radioligand competition binding, Sf9 insect cell membranes; conditions: for rank order of potency at labelled binding sites: unpublished data of the authors
washed platelets [2] = assay type: cell-based, human; conditions: intermediates 30 μM vs 2-MeSADP 0.04 μM
human platelets [3] = experiment: LTA with PRP: TRAP-mediated platelet aggregation; assay type: cell-based; conditions: 30 μM FPP, TRAP 15 μM
human platelets [4] = experiment: LTA with PRP: epinephrine-mediated platelet aggregation; assay type: cell-based; conditions: 30 μM FPP, epinephrine 1 μM
Outline: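 For light transmission aggregometry, human platelets were normalised to 300,000 cells/μl and exposed to 30 μM test compound before agonist. Epinephrine was added at 1 μM (n=15); the TRAP arm had n=7. Representative traces accompanied the bar data.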

human platelets [5] = experiment: LTA with PRP: LPA-stimulated platelet aggregation; assay type: cell-based; conditions: 30 μM test compound pre-incubated, LPA 10 μM
Outline: (§1)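 Turbidimetric light transmission aggregometry was run on human PRP normalised to 300,000 cells/μl. Platelets were pre-treated for 5 min with 30 μM test compound, then given 10 μM LPA. Shape change was taken from the traces (n=10). Aggregation was reported as mean platelet aggregation in % (n=8).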

P2Y12 receptor [6] = target: T1, P2Y12 receptor; experiment: [35S]GTPγS binding in isolated platelet membranes; assay type: biochemical
human platelets [7] = experiment: LTA: 2-MeSADP-stimulated platelet aggregation; assay type: cell-based; conditions: for effect on 2-MeSADP-stimulated platelet aggregation: 30 μM test compound, 30 nM 2-MeS-ADP, PRP
Outline: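 In human PRP (300,000 cells/μl), aggregation was stimulated with 2-MeSADP (30 nM) with or without 30 μM test compound. Full 2-MeSADP concentration-response curves were run alone or after pre-incubation with 15 or 30 μM test compound. Values were normalised to 2-MeSADP alone and EC50 was derived from the curves; n=6.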

human platelets [8] = experiment: LTA with PRP: LPA-stimulated platelet shape change; assay type: cell-based
Outline: as §1

washed platelets [9] = experiment: Calcium flux assay on platelets; assay type: cell-based, human; conditions: 30 μM FPP

T1 sequence (Q9H244 whole entry): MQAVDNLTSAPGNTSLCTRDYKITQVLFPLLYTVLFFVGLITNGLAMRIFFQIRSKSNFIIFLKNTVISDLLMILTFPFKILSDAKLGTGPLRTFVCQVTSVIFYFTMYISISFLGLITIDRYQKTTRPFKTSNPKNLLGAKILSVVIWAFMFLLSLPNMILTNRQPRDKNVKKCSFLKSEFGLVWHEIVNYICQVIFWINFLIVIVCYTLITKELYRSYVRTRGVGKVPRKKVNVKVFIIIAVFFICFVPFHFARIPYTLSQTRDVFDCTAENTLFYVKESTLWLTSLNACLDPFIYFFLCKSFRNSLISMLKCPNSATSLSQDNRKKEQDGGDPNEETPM

extent of inhibition of [3H]PSB-0413 binding (P2Y12 receptor [1]): complete inhibition
SMILES: Nc1ncnc2c1ncn2[C@@H]1O[C@H](COP(=O)(O)OP(=O)(O)O)[C@@H](O)[C@H]1O [ADP, adenosine diphosphate]
rank order of potency at labelled binding sites (P2Y12 receptor [1]): PSB-0739 ([21], [22]). >2-methylthio-ADP > ADP

SMILES: CC(C)=CCOP(=O)(O)OP(=O)(O)O.N.N.N [DMAPP, γ,γ-dimethylallyl pyrophosphate triammonium salt]
antagonistic activity on platelets stimulated by 2-MeSADP (washed platelets [2]): Only FPP displayed a statistically significant effect

SMILES: CC(C)=CCCC(C)=CCCC(C)=CCOP(=O)(O)O.N.N [FMP, 3,7,11-trimethyl-2,6,10-dodecatrien-1-yl monophosphate ammonium salt]
antagonistic activity on platelets stimulated by 2-MeSADP (washed platelets [2]): Only FPP displayed a statistically significant effect

SMILES: CC(C)=CCCC(C)=CCCC(C)=CCOP(=O)(O)OP(=O)(O)O.N.N.N [FPP, 3,7,11-Trimethyl-2,6,10-dodecatrien-1-yl pyrophosphate ammonium salt]
effect on TRAP-stimulated platelet aggregation (human platelets [3]): unaffected
effect on epinephrine-stimulated platelet aggregation (human platelets [4]): unaffected
effect on LPA-stimulated platelet aggregation (human platelets [5]): no effect
IC50 (P2Y12 receptor [1]): 65.8 µM
extent of inhibition of [3H]PSB-0413 binding (P2Y12 receptor [1]): partial inhibition
maximal inhibition of [3H]PSB-0413 binding (P2Y12 receptor [1]; very high concentrations): 30–40%
IC50 (P2Y12 receptor [6]): 45 µM
effect of compound alone on [35S]GTPγS binding (P2Y12 receptor [6]; FPP 1 M alone (so in the source)): small, but significant, increase
concentrations at which FPP independently stimulated [35S]GTPγS binding (P2Y12 receptor [6]; platelet membranes): below 6 μM
effect on 2-MeSADP-stimulated platelet aggregation (human platelets [7]): clear, concentration-dependent inhibition
inhibition at 10 µM (human platelets [7]; Homo sapiens, Platelet, read-out: inhibition of 2-MeSADP-stimulated aggregation): 40 ± 5%
effect on LPA-stimulated platelet shape change (human platelets [8]; 30 μM FPP, 10 μM LPA, p=0.017): potentiated
platelet shape change, compound alone (human platelets [8]; FPP alone): unable to show an effect
antagonistic activity on platelets stimulated by 2-MeSADP (washed platelets [2]): statistically significant effect
effect on ADP-stimulated calcium signalling (washed platelets [9]; 5 μM ADP): no statistical significance
effect on thrombin-stimulated calcium signalling (washed platelets [9]; thrombin 0.5 U/ml): no statistical significance

SMILES: CC(C)=CCC/C(C)=C/CC/C(C)=C/CC/C(C)=C/COP(=O)(O)OP(=O)(O)O.N.N.N [GGPP, all trans-3,7,11,15-tetra-methyl-2,6,10,14-hexadecatetraenyl pyrophosphate ammonium salt]
antagonistic activity on platelets stimulated by 2-MeSADP (washed platelets [2]): Only FPP displayed a statistically significant effect

SMILES: CC(C)=CCC/C(C)=C/COP(=O)(O)OP(=O)(O)O.N.N.N [GPP, trans-3,7-dimethyl-2,6-octadienyl pyrophosphate ammonium salt]
antagonistic activity on platelets stimulated by 2-MeSADP (washed platelets [2]): Only FPP displayed a statistically significant effect

SMILES: C=C(C)CCOP(=O)(O)OP(=O)(O)O.N.N.N [IPP, isopentenyl pyrophosphate triammonium salt]
antagonistic activity on platelets stimulated by 2-MeSADP (washed platelets [2]): Only FPP displayed a statistically significant effect

SMILES: CCCCC/C=C\C/C=C\C/C=C\C/C=C\CCCC(=O)NCC(=O)O [NAG, N-arachidonoylglycine, reference compound]
effect on LPA-stimulated platelet aggregation (human platelets [5]): No statistically significant inhibitory effect
effect on 2-MeSADP-stimulated platelet aggregation (human platelets [7]): without effect

extent of inhibition of [3H]PSB-0413 binding (P2Y12 receptor [1]): complete inhibition
SMILES: Nc1c(S(=O)(=O)[O-])cc(Nc2ccc(Nc3ccccc3)c(S(=O)(=O)[O-])c2)c2c1C(=O)c1ccccc1C2=O.[Na+].[Na+] [PSB-0739, 1-amino-4-[4-phenylamino-sulfophenylamino]-9,10-dioxo-9,10-dihydroanthracene-2-sulfonic acid disodium salt]
rank order of potency at labelled binding sites (P2Y12 receptor [1]): PSB-0739 ([21], [22]). >2-methylthio-ADP > ADP

effect on 2-MeSADP dose response curve of [35S]GTPγS binding (P2Y12 receptor [6]; 60 nM ticagrelor): right-shifted the dose response curve
effect on FPP-stimulated [35S]GTPγS binding (P2Y12 receptor [6]; 10 μM ticagrelor): readily blocked
SMILES: CCCSc1nc(N[C@@H]2C[C@H]2c2ccc(F)c(F)c2)c2nnn([C@@H]3C[C@H](OCCO)[C@@H](O)[C@H]3O)c2n1 [ticagrelor, Ticagrelor, reference compound]
